Reference: ChEMBL document CHEMBL3588802, “Thiol activated prodrugs of sulfur dioxide (SO2) as MRSA inhibitors” (Bioorg Med Chem Lett, 2015)
≈ marks a conversion by molar mass, not a printed value. Calls of active or inactive are those of the source. The calls are words filed in the database; no cut-off is given here.

Experiments:
Enterococcus faecalis = assay: Antibacterial activity against Enterococcus faecalis after 18 to 20 hrs by microbroth dilution method; format: functional
Staphylococcus aureus [1] = assay: Antibacterial activity against methicillin-sensitive Staphylococcus aureus after 18 to 20 hrs by microbroth dilution method; format: functional
Escherichia coli = assay: Antibacterial activity against Escherichia coli after 18 to 20 hrs by microbroth dilution method; format: functional
Staphylococcus aureus [2] = assay: Antibacterial activity against methicillin-resistant Staphylococcus aureus after 18 to 20 hrs by microbroth dilution method; format: functional
Staphylococcus aureus [3] = assay: Induction of intracellular thiol depletion in Staphylococcus aureus after 60 mins by monobromobimane-based fluorescence assay relative to control
[4] = Cytotoxicity against human A549 cells after 72 hrs by MTT assay; format: cell-based
Staphylococcus aureus [5] = assay: Antibacterial activity against patient-derived methicillin-resistant Staphylococcus aureus 7425 after 18 to 20 hrs by microbroth dilution method; format: functional
Method in brief: (§1)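 Patient-derived MRSA clinical isolates from the Department of Microbiology, Nizam's Institute of Medical Sciences, Hyderabad. MIC determined by broth dilution.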

Staphylococcus aureus [6] = assay: Antibacterial activity against patient-derived methicillin-resistant Staphylococcus aureus K1 after 18 to 20 hrs by microbroth dilution method; format: functional; method in brief: as §1
Staphylococcus aureus [7] = assay: Antibacterial activity against patient-derived methicillin-resistant Staphylococcus aureus B19506 after 18 to 20 hrs by microbroth dilution method; format: functional; method in brief: as §1
[8] = Selectivity index, ratio of GI50 for human A549 cells to MIC for Staphylococcus aureus
Method in brief: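 Selectivity index calculated as GI50 in A549 lung carcinoma cells divided by MIC.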

Staphylococcus aureus [9] = assay: Antibacterial activity against patient-derived methicillin-resistant Staphylococcus aureus 7386 after 18 to 20 hrs by microbroth dilution method; format: functional; method in brief: as §1
Staphylococcus aureus [10] = assay: Antibacterial activity against patient-derived methicillin-resistant Staphylococcus aureus 7419 after 18 to 20 hrs by microbroth dilution method; format: functional; method in brief: as §1
Staphylococcus aureus [11] = assay: Induction of intracellular thiol depletion in Staphylococcus aureus after 60 mins by monobromobimane-based fluorescence assay relative to control; format: functional, organism-based
Staphylococcus aureus [12] = assay: Induction of intracellular oxidative species generation in methicillin-sensitive Staphylococcus aureus 29213 at 0.5 to 8 ug/ml after 1 hr by DCFH2-DA dye-based fluorescence assay; format: functional, organism-based
Method in brief: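 Intracellular oxidative species in S. aureus are read as fluorescence of 2,7-dichlorodihydrofluorescein-diacetate (DCFH2-DA) after exposure to compound.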

Row | SMILES | MIC (Enterococcus faecalis) | MIC (Staphylococcus aureus [1]) | MIC (Escherichia coli) | MIC (Staphylococcus aureus [2]) | also measured
1 | C#CCN(c1ccccc1OC)S(=O)(=O)c1ccc([N+](=O)[O-])cc1[N+](=O)[O-] | 8 µg/mL (≈ 20.4 µM) | 4 µg/mL (≈ 10.2 µM) | > 32 µg/mL | 8 µg/mL (≈ 20.4 µM) | 
2 | C#CCN(CC)S(=O)(=O)c1ccc([N+](=O)[O-])cc1[N+](=O)[O-] | > 32 µg/mL | 16 µg/mL (≈ 51.1 µM) | > 32 µg/mL | 16 µg/mL (≈ 51.1 µM) | Activity (Staphylococcus aureus [3]): inactive
3 | COc1ccccc1N(CCCN(Cc1ccccc1)S(=O)(=O)c1ccc([N+](=O)[O-])cc1[N+](=O)[O-])S(=O)(=O)c1ccc([N+](=O)[O-])cc1[N+](=O)[O-] |  | > 32 µg/mL |  |  | 
4 | O=[N+]([O-])c1ccc(S(=O)(=O)N(CCCN(c2ccccc2)S(=O)(=O)c2ccc([N+](=O)[O-])cc2[N+](=O)[O-])Cc2ccccc2)c([N+](=O)[O-])c1 |  | > 16 µg/mL |  |  | 
5 | C#CCN(Cc1cccc(OC)c1)S(=O)(=O)c1ccc([N+](=O)[O-])cc1[N+](=O)[O-] |  | 16 µg/mL (≈ 39.5 µM) |  |  | 
6 | COc1cccc(N(CCCN(Cc2ccccc2)S(=O)(=O)c2ccc([N+](=O)[O-])cc2[N+](=O)[O-])S(=O)(=O)c2ccc([N+](=O)[O-])cc2[N+](=O)[O-])c1 |  | > 32 µg/mL |  |  | 
7 | COc1ccccc1CN(CCCN(Cc1ccccc1)S(=O)(=O)c1ccc([N+](=O)[O-])cc1[N+](=O)[O-])S(=O)(=O)c1ccc([N+](=O)[O-])cc1[N+](=O)[O-] | > 32 µg/mL | > 32 µg/mL | > 32 µg/mL |  | 
8 | N#Cc1ccc(NS(=O)(=O)c2ccc([N+](=O)[O-])cc2[N+](=O)[O-])cc1 |  | > 16 µg/mL |  |  | 
9 | CCCCN(c1ccccc1OC)S(=O)(=O)c1ccc([N+](=O)[O-])cc1[N+](=O)[O-] | > 32 µg/mL | > 32 µg/mL | > 32 µg/mL |  | 
10 | CCN1C(=O)C=CC1=O |  |  |  |  | Activity (Staphylococcus aureus [3]): Active
11 | O=[N+]([O-])c1ccc(S(=O)(=O)N(CCCO)Cc2ccccc2)c([N+](=O)[O-])c1 | 32 µg/mL (≈ 80.9 µM) | 16 µg/mL (≈ 40.5 µM) | > 32 µg/mL | 8 µg/mL (≈ 20.2 µM) | 
12 | O=[N+]([O-])c1ccc(S(=O)(=O)N(CCCN(Cc2ccccc2)S(=O)(=O)c2ccc([N+](=O)[O-])cc2[N+](=O)[O-])Cc2ccccc2)c([N+](=O)[O-])c1 |  | > 16 µg/mL |  |  | 
13 | O=[N+]([O-])c1ccc(S(=O)(=O)Nc2ccc(F)cc2)c([N+](=O)[O-])c1 |  | 16 µg/mL (≈ 46.9 µM) |  |  | 
14 | C=CCN(c1ccccc1OC)S(=O)(=O)c1ccc([N+](=O)[O-])cc1[N+](=O)[O-] | > 32 µg/mL | 8 µg/mL (≈ 20.3 µM) | > 32 µg/mL | 4 µg/mL (≈ 10.2 µM) | 
15 | COc1ccc(NS(=O)(=O)c2ccc([N+](=O)[O-])cc2[N+](=O)[O-])cc1 |  | > 16 µg/mL |  |  | 
16 | O=[N+]([O-])c1ccc(S(=O)(=O)Nc2ccccc2)c([N+](=O)[O-])c1 |  | 8 µg/mL (≈ 24.7 µM) |  |  | 
17 | C#CCN(c1cccc(OC)c1)S(=O)(=O)c1ccc([N+](=O)[O-])cc1[N+](=O)[O-] | 8 µg/mL (≈ 20.4 µM) | 4 µg/mL (≈ 10.2 µM) | > 32 µg/mL | 4 µg/mL (≈ 10.2 µM) | GI50 at 72 h [4]: 27 µM; MIC (Staphylococcus aureus [5]): 2 µg/mL (≈ 5.11 µM); MIC (Staphylococcus aureus [6]): 4 µg/mL (≈ 10.2 µM); MIC (Staphylococcus aureus [7]): 2 µg/mL (≈ 5.11 µM); Selectivity Index [8]: 5.2; MIC (Staphylococcus aureus [9]): 2 µg/mL (≈ 5.11 µM); MIC (Staphylococcus aureus [10]): 4 µg/mL (≈ 10.2 µM); Activity (Staphylococcus aureus [11]): Dose-dependent effect; Activity (Staphylococcus aureus [12]): Active
18 | CCN(c1cccc(OC)c1)S(=O)(=O)c1ccc([N+](=O)[O-])cc1[N+](=O)[O-] | 8 µg/mL (≈ 21 µM) | 8 µg/mL (≈ 21 µM) | > 32 µg/mL | 8 µg/mL (≈ 21 µM) | 
19 | COc1ccccc1N(Cc1ccccc1)S(=O)(=O)c1ccc([N+](=O)[O-])cc1[N+](=O)[O-] | > 32 µg/mL | > 32 µg/mL | > 32 µg/mL |  | 
20 | COc1ccc(CN(CCCN(Cc2ccccc2)S(=O)(=O)c2ccc([N+](=O)[O-])cc2[N+](=O)[O-])S(=O)(=O)c2ccc([N+](=O)[O-])cc2[N+](=O)[O-])c(OC)c1 | > 32 µg/mL | > 16 µg/mL | > 32 µg/mL | > 32 µg/mL | Activity (Staphylococcus aureus [3]): inactive

Row | SMILES | MIC (Enterococcus faecalis) | MIC (Staphylococcus aureus [1]) | MIC (Escherichia coli) | MIC (Staphylococcus aureus [2]) | also measured
21 | O=[N+]([O-])c1ccc(S(=O)(=O)N(CCCN(c2ccccc2F)S(=O)(=O)c2ccc([N+](=O)[O-])cc2[N+](=O)[O-])Cc2ccccc2)c([N+](=O)[O-])c1 |  | > 32 µg/mL |  |  | 
22 | COc1cccc(NS(=O)(=O)c2ccc([N+](=O)[O-])cc2[N+](=O)[O-])c1 | > 32 µg/mL | 16 µg/mL (≈ 45.3 µM) | > 32 µg/mL | 32 µg/mL (≈ 90.6 µM) | 
23 | C#CCN(C)S(=O)(=O)c1ccc([N+](=O)[O-])cc1[N+](=O)[O-] | > 32 µg/mL | 8 µg/mL (≈ 26.7 µM) | > 32 µg/mL | 8 µg/mL (≈ 26.7 µM) | 
24 | O=[N+]([O-])c1ccc(S(=O)(=O)NCc2ccccc2)c([N+](=O)[O-])c1 |  | > 16 µg/mL |  |  | 
25 | CCCN(c1ccccc1OC)S(=O)(=O)c1ccc([N+](=O)[O-])cc1[N+](=O)[O-] | > 32 µg/mL | > 32 µg/mL | > 32 µg/mL |  | 
26 | COc1ccc(N(CCCN(Cc2ccccc2)S(=O)(=O)c2ccc([N+](=O)[O-])cc2[N+](=O)[O-])S(=O)(=O)c2ccc([N+](=O)[O-])cc2[N+](=O)[O-])cc1 |  | > 32 µg/mL |  |  | 
27 | CN(Cc1ccccc1)S(=O)(=O)c1ccc([N+](=O)[O-])cc1[N+](=O)[O-] |  | 8 µg/mL (≈ 22.8 µM) |  |  | 
28 | COc1cccc(N(C)S(=O)(=O)c2ccc([N+](=O)[O-])cc2[N+](=O)[O-])c1 | 8 µg/mL (≈ 21.8 µM) | 8 µg/mL (≈ 21.8 µM) | > 32 µg/mL | 4 µg/mL (≈ 10.9 µM) | 
29 | COc1ccc(CNS(=O)(=O)c2ccc([N+](=O)[O-])cc2[N+](=O)[O-])cc1 |  | > 16 µg/mL |  |  | 
30 | O=C(O)c1cn(C2CC2)c2cc(N3CCNCC3)c(F)cc2c1=O [CIPROFLOXACIN] |  |  | ≤ 0.00075 µg/mL | 0.25 µg/mL (≈ 0.754 µM) | MIC (Staphylococcus aureus [5]): > 4 µg/mL; MIC (Staphylococcus aureus [6]): 0.5 µg/mL (≈ 1.51 µM); MIC (Staphylococcus aureus [7]): 32 µg/mL (≈ 96.6 µM); MIC (Staphylococcus aureus [9]): > 4 µg/mL; MIC (Staphylococcus aureus [10]): > 4 µg/mL
31 | NC[C@H]1O[C@H](O[C@H]2[C@H](O)[C@@H](O[C@H]3O[C@H](CO)[C@@H](O)[C@H](N)[C@H]3O)[C@H](N)C[C@@H]2N)[C@H](N)C[C@@H]1O [TOBRAMYCIN] |  |  |  | > 32 µg/mL | MIC (Staphylococcus aureus [5]): 1 µg/mL (≈ 2.14 µM); MIC (Staphylococcus aureus [6]): 8 µg/mL (≈ 17.1 µM); MIC (Staphylococcus aureus [7]): > 32 µg/mL; MIC (Staphylococcus aureus [9]): > 32 µg/mL; MIC (Staphylococcus aureus [10]): > 32 µg/mL
32 | COc1ccccc1N(C)S(=O)(=O)c1ccc([N+](=O)[O-])cc1[N+](=O)[O-] | 16 µg/mL (≈ 43.6 µM) | 16 µg/mL (≈ 43.6 µM) | > 32 µg/mL | 16 µg/mL (≈ 43.6 µM) | 
33 | C#CCN(Cc1ccccc1)S(=O)(=O)c1ccc([N+](=O)[O-])cc1[N+](=O)[O-] | 16 µg/mL (≈ 42.6 µM) | 4 µg/mL (≈ 10.7 µM) | > 32 µg/mL | 4 µg/mL (≈ 10.7 µM) | 
34 | C[C@@H](O)[C@H]1C(=O)N2C(C(=O)O)=C(S[C@@H]3CN[C@H](C(=O)N(C)C)C3)[C@H](C)[C@H]12 [MEROPENEM] |  |  |  | 16 µg/mL (≈ 41.7 µM) | MIC (Staphylococcus aureus [5]): 4 µg/mL (≈ 10.4 µM); MIC (Staphylococcus aureus [6]): 0.5 µg/mL (≈ 1.3 µM); MIC (Staphylococcus aureus [7]): 1 µg/mL (≈ 2.61 µM); MIC (Staphylococcus aureus [9]): > 32 µg/mL; MIC (Staphylococcus aureus [10]): 16 µg/mL (≈ 41.7 µM)
35 | C#CCN(Cc1ccc(OC)cc1)S(=O)(=O)c1ccc([N+](=O)[O-])cc1[N+](=O)[O-] | 16 µg/mL (≈ 39.5 µM) | 8 µg/mL (≈ 19.7 µM) | > 32 µg/mL | 8 µg/mL (≈ 19.7 µM) | 
36 | COc1ccccc1NS(=O)(=O)c1ccc([N+](=O)[O-])cc1[N+](=O)[O-] | 16 µg/mL (≈ 45.3 µM) | 8 µg/mL (≈ 22.6 µM) | > 32 µg/mL | 8 µg/mL (≈ 22.6 µM) | 
37 | C=CCN(c1cccc(OC)c1)S(=O)(=O)c1ccc([N+](=O)[O-])cc1[N+](=O)[O-] | 16 µg/mL (≈ 40.7 µM) | 8 µg/mL (≈ 20.3 µM) | > 32 µg/mL | 8 µg/mL (≈ 20.3 µM) | 
38 | COc1ccc(CN(CCCN(Cc2ccccc2)S(=O)(=O)c2ccc([N+](=O)[O-])cc2[N+](=O)[O-])S(=O)(=O)c2ccc([N+](=O)[O-])cc2[N+](=O)[O-])cc1 | > 32 µg/mL | > 32 µg/mL | > 32 µg/mL |  | 
39 | CC(=O)NC[C@H]1CN(c2ccc(N3CCOCC3)c(F)c2)C(=O)O1 [LINEZOLID] |  |  |  | 1 µg/mL (≈ 2.96 µM) | 
40 | CCN(c1ccccc1OC)S(=O)(=O)c1ccc([N+](=O)[O-])cc1[N+](=O)[O-] | > 32 µg/mL | 8 µg/mL (≈ 21 µM) | > 32 µg/mL | 8 µg/mL (≈ 21 µM) | 
